From PubChem BioAssay
M4 PAM: CHRM4 positive allosteric modulation | CHO-K1 hM4/Gqi5, Fluo-8 calcium fluorescence, ACh EC20; 0% = ACh EC20, 100% = maximal ACh | 360,000 compounds, 0.4% hits | activation, % at 3 µM | P08173;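 active means activation above its plate's cutoff, the mean activation of sample wells plus 3 SD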
CHRM4 agonist: CHRM4 agonism in calcium assay. P08173. CHO-K1 hM4/Gqi5, Fluo-8 calcium fluorescence; vehicle 0%, full acetylcholine response 100%. activation, % at 3 µM. 360,000 compounds, 0.14% hits;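 active means activation above the run mean over all test wells plus 3 SD, cut at about 32% in these data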;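 further: peak over basal fluorescence ratio per well then scaled between controls; 0% = DMSO wells and 100% = acetylcholine at EC100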
M5 ag: agonists of human muscarinic M5 receptor (CHRM5) | 360,000 compounds, 0.19% hits | P08912 | CHO-K1 hM5 cells, Fluo-8 calcium fluorescence; 0% DMSO wells, 100% maximal acetylcholine response | activation, % at 3 µM;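 active means activation above the run's mean over test compounds plus 3 SD, cut at about 23% in these data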;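 further: signal is peak over basal fluorescence ratio across the kinetic read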
Target sequence (P08912 whole entry, looked up): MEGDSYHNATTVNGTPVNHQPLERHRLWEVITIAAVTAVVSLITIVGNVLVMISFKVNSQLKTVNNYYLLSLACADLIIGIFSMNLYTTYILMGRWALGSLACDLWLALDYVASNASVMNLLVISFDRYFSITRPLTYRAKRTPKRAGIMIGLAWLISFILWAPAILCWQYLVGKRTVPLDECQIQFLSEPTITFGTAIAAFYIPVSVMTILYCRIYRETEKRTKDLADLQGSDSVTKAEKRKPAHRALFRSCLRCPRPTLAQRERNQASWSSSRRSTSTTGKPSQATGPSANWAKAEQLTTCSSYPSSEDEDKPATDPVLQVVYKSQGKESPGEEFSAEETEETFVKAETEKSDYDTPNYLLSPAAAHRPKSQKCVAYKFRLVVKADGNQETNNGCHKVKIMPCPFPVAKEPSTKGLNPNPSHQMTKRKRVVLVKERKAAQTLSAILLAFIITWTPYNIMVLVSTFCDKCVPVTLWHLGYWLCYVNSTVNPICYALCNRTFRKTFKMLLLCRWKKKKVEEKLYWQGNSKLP
M5 antag: CHRM5 antagonism in calcium assay. P08912. inhibition, % at 3 µM. CHO-hM5 cells, Fluo-8 calcium fluorescence, ACh EC80. 360,000 compounds, 0.59% hits. AID 624040;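 active means inhibition above a per-plate cutoff, the mean of that plate's test compounds plus 3 SD, cut at about 27% in these data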;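 further: 0% = acetylcholine EC80 with DMSO and 100% = DMSO without agonist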
M5 PAM: potentiates acetylcholine response at human M5 receptor; P08912; CHO-K1 hM5, Fluo-8 calcium, ACh EC20 PAM; 0% = ACh EC20, 100% = ACh EC100; activation, % at 3 µM; 360,000 compounds, 0.3% hits; AID 624038;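 active means activation above the run cutoff, the mean activation of all test compounds plus 3 SD, cut at about 18% in these data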
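System – CHO-K1 hM5 cells · Compound – 3 µM, single dose · Incubation – compound preincubation 140 s before EC20 acetylcholine addition · Technique – Fluo-8 calcium fluorescence · Measure – Max/basal fluorescence ratio as % of EC20–EC100 ACh window · Benchmarks – low control EC20 acetylcholine (0%), high control EC100 acetylcholine (100%) · Replication – singlicate, one well per test compound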
M4 antag: CHRM4 antagonism in calcium assay; inhibition, % at 3 µM; CHO-hM4 cells, ACh EC80, Fluo-8 calcium fluorescence; 360,000 compounds, 0.73% hits;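 active means inhibition above its plate's cutoff, the mean inhibition of sample wells plus 3 SD, cut at about 27% in these data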;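 further: 0% = acetylcholine EC80 with DMSO and 100% = DMSO without agonist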
An asterisk follows results filed as active. An excerpt weighted towards active compounds, which were near 1.8% of everything screened.

SMILES	M4 PAM	CHRM4 agonist	M5 ag	M5 antag	M5 PAM	M4 antag
CC(C)(C#N)NC(=O)C1CCCN1S(=O)(=O)c1ccc2ccccc2c1 (configuration not stated)	-7	4	-2	14	-3	3
COc1cc(/C=C/C(=O)O)cc(S(=O)(=O)Nc2ccccc2Oc2ccccc2)c1OC	-10	-1	2	1	0	-10
CCOC(=O)c1c(C)[nH]c(C)c1C(=O)CSc1nc2ccccc2[nH]1	-14	9	2	2	-6	10
CCOC(=O)c1cnc2ccc(Cl)cc2c1NCCN(C)C	27*	4	-2	5	0	4
C[C@@H]1CN([C@H](C)CO)C(=O)c2cc(NS(=O)(=O)c3cn(C)cn3)ccc2O[C@@H]1CN(C)S(C)(=O)=O	4	0	4	0	-8	-1
CCc1ccc(-c2cc3c(=O)n(CC(=O)NCCCN4CCC(Cc5ccccc5)CC4)nc(C)n3n2)cc1	-10	7	-8	11	-8	40*
CCOC(=O)c1ccc(CNCc2ccccc2)cc1	-15	1	-7	5	-12	40*
CC1=NN(c2cccc(C(=O)O)c2)C(=O)/C1=C\C=C/c1ccccc1	24*	1	-2	-2	2	4
CCN(C(=O)CSc1nnc(C)c(=O)[nH]1)c1cccc2ccccc12	9	1	2	2	2	-11
CC(C)OC(=O)CSc1nc(Cc2cccs2)nc2ccccc12	-7	5	1	0	-4	-6
COc1cccc(CNC(=O)CN(C)S(=O)(=O)c2cnc[nH]2)c1	4	1	0	-11	20*	-14
CCOC(=O)c1nn(-c2ccc(C)cc2)c(=O)cc1OCC(=O)Nc1cc(C)ccc1OC	-2	-1	0	-11	10	-14
O=C(COc1ccc([N+](=O)[O-])cc1Cl)N1CCc2ccccc21	3	2	-4	1	1	4
CCCCCn1c(CNC(=O)CCC)nc2ccccc21	8	1	-1	-2	-4	-8
COc1ccc(-n2c(-c3ccc(Br)cc3)c[n+]3c2SC(C)C3)cc1 (configuration not stated)	-14	0	-19	6	5	4
CC(C(=O)NC1CCCC1)n1c(C2CCCC2)nc2ccccc21 (configuration not stated)	-5	1	0	-4	4	-1
COc1ccc(NC(=O)/C(C#N)=C/C=C/c2ccco2)cc1	6	1	6	27	24*	18
Cc1[nH]c2ccccc2c1/C=N/Nc1ccc([N+](=O)[O-])cc1	-7	16	15	31*	-9	13
Cc1cc(O)c(C(C)C)cc1NC(=O)Nc1ccc([N+](=O)[O-])cc1	1	5	1	18	-3	-7
Cc1ccc2nc(CCCc3nc4ccc(C)cc4[nH]3)[nH]c2c1	-3	-1	-8	8	-1	-6
CCn1cc([N+](=O)[O-])c(C(=O)N2CCCc3ccccc32)n1	22*	1	-4	1	2	4
COc1ccc(-n2nc(C(=O)NCC(=O)NCCCN3CCCCCC3)c3ccccc3c2=O)cc1Cl	-21	1	-12	0	6	32*
CN(C)CCCOC(=O)C1c2ccccc2Oc2ccccc21	-17	1	-11	97*	-26	95*
Cc1ccc(-n2c(-c3ccco3)n[nH]c2=S)cc1	-2	0	0	1	7	9
CC(C)(C)OC(=O)NNC(=O)NC12CC3CC(CC(C3)C1)C2	5	0	-2	-3	3	-2
SMILES	M4 PAM	CHRM4 agonist	M5 ag	M5 antag	M5 PAM	M4 antag
CCCCN(C)C(=O)C1CCC(CNS(=O)(=O)c2ccc3c(c2)CC(C)N3C(=O)C2CC2)CC1 (configuration not stated)	-8	10	2	-4	-2	9
CC1=CC(C)(C)N(C(=O)CNC2CCCCC2)c2cc(C)ccc21	-25	1	-13	40*	-33	47*
Cc1ccc(CC2SC(N)=NC2=O)cc1 (configuration not stated)	20*	1	2	2	12	-12
COc1ccc(NS(=O)(=O)c2ccc(-c3coc(C)n3)cc2)cc1	5	10	5	-5	3	0
C[N+]1(CC#CC(O)(c2ccccc2)c2ccccc2)CCCC1	-18	0	-8	99*	-18	99*
CC(C#N)(Cc1ccccc1)Nc1ccccc1 (configuration not stated)	-1	4	6	5	-6	-2
CCN(N=O)c1ccc(C=C2C=Cc3ccccc32)cc1	0	1	4	7	-8	-6
COc1cc(C(=O)NC(=S)Nc2nccs2)cc(OC)c1OC	-8	6	-4	15	-13	-2
Clc1cccc(Oc2cnc3ccccc3n2)c1	30*	-1	1	0	8	3
COc1cccc(CN(C)C(=O)c2ccc(NC(=O)CC3SC(N4CCCC4)=NC3=O)cc2)c1OC (configuration not stated)	7	0	1	-1	6	-2
COc1ccccc1OCCNC(=O)c1c(-c2ccccc2Cl)noc1C	-2	3	0	-6	3	2
CC(=O)Nc1ccc2nc(-c3ccc(Br)o3)[nH]c2c1	23*	3	0	7	0	-6
COCC(C)NC(=O)c1ccc(CN2CCc3ccccc3C2)cc1 (configuration not stated)	-16	1	-9	11	-5	28*
O=S(=O)(c1ccc(Cl)cc1)N1CCN(C2CCN(Cc3ccccc3)CC2)CC1	-15	2	-13	-6	-44	15
Nc1cc(Nc2ccc(Br)cc2)nc(N)n1	10	1	-2	-11	3	-15
COc1ccccc1NC(=O)c1cc(S(=O)(=O)N2CCCCCC2)ccc1F	30*	34*	1	15	24*	-9
COc1ccc(C(=O)/C=C/C(=O)N(CC(=O)NC2CCCCC2)Cc2cccs2)c(O)c1	-18	16	11	19	-4	34*
Cc1ccc(NC(=O)COC(=O)Cn2ccc(C(F)(F)F)n2)cc1Cl	22*	0	0	-16	11	-20
